# Hits are enriched below; roughly 3.5% of the tested compounds scored in any of these assays.
# RGS4 pot – RGS4 potentiators or activators, primary screen, cell-based, HEK293 M3R inducible RGS4, calcium flux. 310,000 compounds, 0.92% hits. carbachol calcium flux Fluo4; stronger effect = lower value. B-score at 10 µM;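 active = B-score of the integrated calcium signal more than 4 SD below the library mean, with starting fluorescence not abnormally high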;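 note: negative B-score means reduced calcium response which marks RGS4 activation or potentiation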
#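 System: HEK293 FlpIn-TREx cells, stable M3R, doxycycline-inducible RGS4. Timing: overnight RGS4 induction, 30 min dye load 37 °C, 20 min compound RT. Also added: carbachol, ECmax concentration. Measured by: Fluo4 fluorescence kinetic imaging of calcium. Evaluation: integrated calcium ratio converted to B score.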
# MrgX1 antag – antagonists of human MrgX1 receptor, primary screen, HEK293 cells, Fluo-4 calcium flux | B-score at 10 µM | 310,000 compounds, 1.3% hits | AID 588676, 2011 | BAM8-22 antagonism; stronger effect = lower value;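 active = calcium-response B-score plate-corrected more than 3 library SD below zero, starting fluorescence within 5 deviations, no agonist response on first addition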;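 note: peak minus trough fluorescence over baseline after final BAM8-22 challenge near maximal dose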
# Target sequence (Q96LB2 whole entry, looked up): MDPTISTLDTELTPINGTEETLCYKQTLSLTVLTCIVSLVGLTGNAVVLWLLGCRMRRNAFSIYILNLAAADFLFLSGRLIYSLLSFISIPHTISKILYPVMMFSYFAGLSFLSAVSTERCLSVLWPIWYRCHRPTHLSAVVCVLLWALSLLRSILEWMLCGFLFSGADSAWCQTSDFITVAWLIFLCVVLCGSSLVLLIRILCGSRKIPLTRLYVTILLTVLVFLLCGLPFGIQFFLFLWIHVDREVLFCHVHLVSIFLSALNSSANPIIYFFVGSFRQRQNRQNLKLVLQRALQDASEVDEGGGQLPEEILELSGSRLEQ
# MrgX1 ag – agonists of human MrgX1 receptor, primary screen, HEK293 cells, Fluo-4 calcium flux; Fluo-4 calcium fluorescence, agonist mode; stronger effect = higher value; B-score at 10 µM; 310,000 compounds, 0.44% hits;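 active = calcium response B-score plate-corrected fluorescence ratio at least 3 library SD, with starting fluorescence B-score inside 5 SD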
#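 Test system: HEK293 cells stably expressing human MrgX1 receptor; Input: fifteen thousand cells per well; Dosing: compound delivered in addition one of three; Schedule: overnight seeding, then 1 h dark dye loading; Technique: Fluo-4 NW calcium fluorescence; Measure: B-scored fluorescence response ratio; Controls: positive and negative controls per plate.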
# RGS4 block – RGS4 inhibitors, primary screen, cell-based, HEK293 M3R inducible RGS4, calcium flux. B-score at 10 µM. 310,000 compounds, 0.45% hits. Fluo-4 calcium flux; stronger effect = higher value; triggered by carbachol at its EC20. Regulator of G-protein signaling 4 (Homo sapiens), P49798. AID 463165, 2010;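 active = B-score, a plate-corrected calcium signal, over three deviations above library mean, with baseline fluorescence within five deviations of library mean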;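 note: RGS4 expression induced by doxycycline in cells with stable M3 receptor; B-score is computed from the integrated fluorescence ratio over baseline after carbachol; higher B-score means a larger calcium signal and so more RGS4 inhibition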
# Target sequence (P49798 whole entry, looked up): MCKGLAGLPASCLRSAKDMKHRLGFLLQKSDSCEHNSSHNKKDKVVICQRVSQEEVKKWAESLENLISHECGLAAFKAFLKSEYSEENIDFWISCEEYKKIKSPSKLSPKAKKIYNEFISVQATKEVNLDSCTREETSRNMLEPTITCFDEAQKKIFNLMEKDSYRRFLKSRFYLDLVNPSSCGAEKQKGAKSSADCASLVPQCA
# MrgX1 PAM – positive allosteric modulators of MrgX1, primary screen, HEK293 cells, Fluo-4 calcium flux. Mas-related G-protein coupled receptor member X1 (Homo sapiens), Q96LB2. FDSS; stronger effect = higher value. B-score at 10 µM. 310,000 compounds, 0.63% hits;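 active = plate-corrected calcium response at least 3 library SD above typical, normal starting fluorescence, not activating the receptor alone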;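 note: compound read alongside a low EC10 to EC30 dose of BAM8-22 agonist; peak minus trough fluorescence over baseline measured at the second addition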
# * = called active by the depositor; i = inactive; · = no result given.
SMILES,RGS4 pot,MrgX1 antag,MrgX1 ag,RGS4 block,MrgX1 PAM
Oc1ccc(N=Nc2cccc(Cl)c2)cc1C=Nc1ccc(N2CCOCC2)cc1,i,·,·,8.7*,·
Cc1ccc(C(=O)CC(=O)c2ccccc2)cc1,i,i,i,i,i
CC1CCN(CCCOc2ccc(Cl)cc2Br)CC1,i,i,i,i,i
Cc1ccccc1N=C(NOCc1ccc(Cl)cc1Cl)c1nonc1N,-7.3*,i,i,i,i
Cc1cc(C)cc(-n2c(C)cc(/C=N\NC(=O)COc3cccc4cccnc34)c2C)c1,-8.7*,i,i,i,i
CCOC(=O)c1ccc(OC)c(OC)c1Cl,i,i,i,i,i
Cc1ccc(C)c(N2CCN(C(=O)c3ccc(CS(=O)Cc4cccc(Cl)c4)o3)CC2)c1 (stereo unspecified),-8.7*,i,i,i,i
Cc1ccc(-c2csc(NC(=O)c3ccc(Br)cc3)c2C(=O)O)cc1,i,i,31*,i,i
CC(CCN1C(Nc2ccccc2)=NC[C@@H]1Cc1ccccc1)c1ccccc1 (stereo partly specified),i,i,i,i,i
CCc1ccc(OCCCCN(C)Cc2ccccc2)cc1,i,i,i,i,i
Cc1nnc(SCCn2c(Br)nc3c2c(=O)n(C)c(=O)n3C)s1,i,i,i,i,i
Clc1ccccc1/C=N/c1cc(-c2ccccc2)nn1-c1ccccc1,i,-4.9*,i,i,i
COC(=O)c1ccc(C23CC4(C2)[C@H](CN(C)[C@@H]4c2ccccc2)C3c2ccc(Cl)nc2)cc1 (stereo partly specified),-7.1*,i,i,i,i
CC1CCCCN1C(=O)CSc1nc(C2CC2)nc2ccccc12 (stereo unspecified),i,i,i,i,i
CN1CCN(C2=Nc3cc(F)ccc3Cc3ccccc32)CC1,i,i,i,i,i
O=C1C2CC=CCC2C(=O)N1c1ccc(NCCc2ccc(O)cc2)c([N+](=O)[O-])c1 (stereo unspecified),i,-5.2*,i,i,i
COc1cc(/C=C2\SC(N3CCc4ccccc4C3)=NC2=O)cc(OC)c1OC,i,i,i,i,i
CCCCNC(=S)Nc1ccc(F)cc1,i,i,i,i,i
CN1[C@@H]2CC[C@H]1CC(OC(=O)C(CO)c1ccccc1)C2 (stereo partly specified),-7*,i,i,i,i
CCOc1ccc(-c2nn(-c3ccccc3)cc2/C=C2\SC(=S)N(C3CCS(=O)(=O)C3)C2=O)cc1 (stereo unspecified),-8.3*,i,i,i,i
Cc1nn(-c2ccccc2)c(Cl)c1/C=N/NC(N)=O,i,i,i,i,i
Cc1ccc(C2c3c(oc4ccccc4c3=O)C(=O)N2c2nncs2)cc1 (stereo unspecified),i,i,i,i,i
CCCCCCCOC(=O)C[N+](C)(C)CCOC1CC2CCC1(C)C2(C)C (stereo unspecified),-8.2*,·,·,i,·
COc1ccc(Cl)cc1NC(=O)C(C)N1CCN(c2ccccn2)CC1 (stereo unspecified),i,i,i,i,i
O=C(CCCCCN1C(=O)[C@@H]2Cc3ccccc3CN2C1=O)Nc1cccc(F)c1,-7.5*,i,i,i,i
SMILES,RGS4 pot,MrgX1 antag,MrgX1 ag,RGS4 block,MrgX1 PAM
CCN(CC)CCOC(=O)C1(c2ccccc2)CCOCC1,-7*,i,i,i,i
O=C(Nc1ccc2c(c1)OCO2)c1cc(-c2cccnc2)nc2ccccc12,i,i,i,i,i
CC(C)c1ccc2oc(=O)cc(CN3CCCCC3)c2c1,i,i,i,i,i
COC(=O)CC1=NN(c2nc3ccccc3s2)C(=O)/C1=C/N(C)C,i,i,i,i,15*
O=Cc1ccnc(-c2ccc(OC(=O)c3ccco3)cc2)n1,i,i,76*,i,i
COc1cccc(NC(=O)CN(C)C(=O)CCNC(=O)c2ccc(Br)cc2)c1,i,-8.9*,i,i,i
Cc1oc2cc(Br)c(O)c(Br)c2c1-c1ccccc1,i,i,i,i,15*
COC(=O)COn1c(SCC(=O)OC)nc2ccccc2c1=O,i,-4.6*,i,i,i
FC(F)(F)c1cc(CCN2C(=S)NC[C@@H]2CC2CCCCC2)cc(C(F)(F)F)c1,-9.8*,i,i,i,i
COc1cc(/C=C2\SC(c3ccc(C)cc3)=NC2=O)ccc1O,i,-5.8*,i,i,i
NC(CCCCc1ccccc1)c1cccc2ccccc12 (stereo unspecified),i,i,61*,i,i
CC(C)c1ccc(/C=N/NC(=O)c2nnn(-c3nonc3N)c2CN(C)C2CCCCC2)cc1,i,i,i,i,i
CN1CCN(CCc2nc3cc(NC(=O)COc4ccc([N+](=O)[O-])cc4)ccc3n2C)CC1,i,i,i,i,i
CC(=O)OCCCCCCCCCCC[N+]1(C)CCCCC1,-8.9*,i,i,i,i
O=C(CCCN1C(=O)/C(=C/c2cccs2)SC1=S)Nc1cccnc1,i,-5.6*,i,i,i
O=C(N/N=C/c1ccc(Cl)cc1)c1cc(-c2cccnc2)nc2ccccc12,i,i,i,i,i
CCCOc1ccc(C(=O)N/N=C/c2ccc(-c3ccc(S(=O)(=O)Nc4ncccn4)cc3)o2)cc1,i,i,29*,i,i
CC1=C/C(=N\OS(=O)(=O)c2ccccc2)C(C)=CC1=O,·,i,i,·,15*
COc1ccc(C(=O)COC(=O)CCNS(=O)(=O)c2ccccc2)cc1Br,i,-5.6*,i,i,i
Cn1ncc([N+](=O)[O-])c1C(=O)N/N=C/c1cccc([N+](=O)[O-])c1,i,-5.4*,i,i,i
O=C(Nc1ccccc1C(=O)N1CCCC1)c1ccc(Cl)c([N+](=O)[O-])c1,i,i,i,i,i

# Screening results: PubChem BioAssay, Johns Hopkins Ion Channel Center
